Laboratory results: ChEMBL document CHEMBL1125497, “Synthesis and anticonvulsant activity of enaminones” (J Med Chem, 1992)

Key:
[1] = Antiepileptic activity in male CF1 mice 4 hr after oral administration measured in neurological toxicity (Tox) test at a dose of 50 mg/kg (no. of animals treated /protected); activity value is 0/4; format: functional, Mus musculus
[2] = Antiepileptic activity in male CF1 mice 2 hr after oral administration measured in maximum electroshock seizure(MES) test at a dose of 50 mg/kg (no. of animals treated /protected); activity value is 2/4; format: functional, Mus musculus
[3] = Antiepileptic activity in male CF1 mice 4 hr after administration measured in neurological toxicity (Tox) test at a dose of 100 mg/kg; activity value is 0/4; format: functional, Mus musculus
[4] = Protective index was measured as TD50/MES ED50 in mice on ip administration; format: ADME, organism-based; conditions: mouse, in vivo, read-out: PI
Outline: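 Male CF1 mice (ca. 24–34 g), compound given ip as 0.5% methylcellulose suspension. MES ED50 = dose protecting 50% from tonic hind limb extension; TD50 = median neurotoxic dose by rotorod; both at time of peak effect, with confidence limits by Litchfield and Wilcoxon. PI = TD50/MES ED50.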

[5] = Antiepileptic activity in male CF1 mice 2 hr after oral administration measured in neurological toxicity (Tox) test at a dose of 50 mg/kg (no. of animals treated /protected); activity value is 0/4; format: functional, Mus musculus
[6] = Antiepileptic activity in male CF1 mice 0.25 hr after oral administration measured in maximum electroshock seizure(MES) test at a dose of 50 mg/kg (no. of animals treated /protected); activity value is 2/4; format: functional, Mus musculus
[7] = Dose producing neurotoxic effects in 50% of the CF1 mice after intraperitoneal administration.; format: functional; conditions: Mus musculus, ip; read-out: ED50 (the source's name)
Outline: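 Phase II quantification in CF1 male mice (ca. 24–34 g), dosing ip or po in 0.5% methylcellulose suspension. ED50 is protection from tonic hind limb extension in MES. TD50 is rotorod neurotoxicity. Both were read at time of peak effect and derived by Litchfield–Wilcoxon with 95% confidence limits.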

[8] = Antiepileptic activity in male CF1 mice 1 hr after oral administration measured in neurological toxicity (Tox) test at a dose of 10 mg/kg (no. of animals treated /protected); activity value is 0/4; format: functional, Mus musculus
[9] = Antiepileptic activity in male CF1 mice 1 hr after oral administration measured in maximum electroshock seizure(MES) test at a dose of 6 mg/kg (no. of animals treated /protected); activity value is 1/4; format: functional, Mus musculus
[10] = Antiepileptic activity in male CF1 mice 4 hr after administration measured in maximum electroshock seizure(MES) test at a dose of 300 mg/kg (no. of animals treated /protected); activity value is 1/1; format: functional, Mus musculus
[11] = Antiepileptic activity in male CF1 mice 2 hr after oral administration measured in maximum electroshock seizure(MES) test at a dose of 10 mg/kg (no. of animals treated /protected); activity value is 4/4; format: functional, Mus musculus
[12] = Antiepileptic activity in male CF1 mice 0.5 hr after oral administration measured in maximum electroshock seizure(MES) test at a dose of 6 mg/kg (no. of animals treated /protected); activity value is 3/4; format: functional, Mus musculus
[13] = Antiepileptic activity in male CF1 mice 1 hr after oral administration measured in maximum electroshock seizure(MES) test at a dose of 6 mg/kg (no. of animals treated /protected); activity value is 2/4; format: functional, Mus musculus

Compound | Activity [1] | Activity [2] | Activity [3] | selectivity ratio [4] | Activity [5] | Activity [6] | TD50 [7] | Activity [8] | Activity [9] | Activity [10] | Activity [11] | Activity [12] | Activity [13]
COC(=O)C1C(=O)C=C(NCc2ccccc2)CC1C (stereo not drawn) | 0 | 2 | 0 | > 11.9 | 0 | 2 | – | – | – | – | – | – | –
COC(=O)C1C(=O)C=C(Nc2ccc(Cl)cc2)CC1C (stereo not drawn) | – | – | – | – | – | – | 255 mg/kg | 0 | 1 | 1 | 4 | 3 | 2
